In ChEMBL document CHEMBL5376022, “Design, synthesis and biological evaluation of novel pyrimidine derivatives as bone anabolic agents promoting osteogenesis via the BMP2/SMAD1 signaling pathway” (RSC Med Chem, 2024):
Active and inactive are the calls of the source. The rule behind the calls is not given here.

Tests used:
[1] = system: Calvarial osteoblast; experiment: Induction of osteogenesis in BALB/c mouse calvarial osteoblast cells using PNPP as substrate assessed as increase in ALP activity at 0.1 to 10 nM measured after 48 hrs by spectrophotometry; format: functional, cell-based; details: Calvaria, dose 0.1-10 nM
Procedure, shortened: (§1)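 Neonatal BALB/c calvarial osteoblasts, 2 × 10³ cells per well, adhered 24 h, then exposed to compounds (1 pM to 1 μM range) in osteoblast differentiation medium for 48 h. Cells frozen overnight at −80 or −20 °C, thawed at 37 °C to expose ectoenzyme; p-nitrophenyl phosphate added and ALP activity read at 405 nm. Untreated cells as control.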

[2] = system: Calvarial osteoblast; experiment: Cytotoxicity in BALB/c mouse calvarial osteoblast cells at 0.001 to 1000 nM incubated for 48 hrs by MTT assay; format: toxicity, cell-based, Calvaria; details: 1 µM, dose 0.001-1000 nM
Procedure, shortened: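 Primary calvarial osteoblasts from 1–2 day old BALB/c pups (collagenase/dispase digests, α-MEM with 10% FBS) seeded at 2 × 10³ per well. MTT added for 4 h at 37 °C, formazan dissolved in DMSO, absorbance read at 570 nm.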

[3] = Clearance in BALB/c mouse at 5 mg/kg, po measured for 0.83 to 24 hrs by LC-MS/MS analysis; format: ADME, organism-based; details: in vivo, time 0.83-24 hrs
[4] = Volume of distribution in BALB/c mouse at 5 mg/kg, po measured for 0.83 to 24 hrs by LC-MS/MS analysis; format: ADME, organism-based; details: in vivo, time 0.83-24 hrs
[5] = system: Mus musculus; experiment: Induction of osteogenesis in BALB/c mouse model of drill hole defect at femur mid-diaphysis assessed as increase in extracellular matrix deposition at 1 to 10 mg/kg, po for 12 days by H and E staining based analysis; format: functional, organism-based; details: dose 1-10 mg/kg, time 12.0 day
Procedure, shortened: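 Drill-hole femur defect, female BALB/c mice, oral dosing 1–10 mg kg⁻¹ for 12 days. Injury-site tissue fixed 48 h in 4% paraformaldehyde, 48 h in 70% isopropanol, decalcified, paraffin-embedded; 5 μm transverse sections stained with H&E and imaged by bright-field microscopy.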

[6] = system: Mus musculus; experiment: Induction of osteogenesis in BALB/c mouse model of drill hole defect at femur mid-diaphysis assessed as increase in trabecular thickness at 5 to 10 mg/kg, po for 12 days by micro-CT analysis; format: functional, organism-based; details: dose 5-10 mg/kg, time 12.0 day
Procedure, shortened: (§2)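 Female BALB/c mice, 8–9 weeks, given a drill-hole defect at femur mid-diaphysis under intraperitoneal ketamine (45 mg kg⁻¹)/xylazine (5 mg kg⁻¹); ten per group. Oral dosing at 1, 5 or 10 mg kg⁻¹ began the day after injury for 12 days; PTH 20 μg kg⁻¹ per day as reference. Defect region scanned by μCT for BV/TV, Tb.Th and Tb.N.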

[7] = system: Mus musculus; experiment: Induction of osteogenesis in BALB/c mouse model of drill hole defect at femur mid-diaphysis assessed as increase in callus formation at 1 to 10 mg/kg, po for 12 days by micro-CT analysis; format: functional, organism-based; details: dose 1-10 mg/kg, time 12.0 day; procedure, shortened: as §2
[8] = system: Calvarial osteoblast; experiment: Induction of osteogenesis in BALB/c mouse calvarial osteoblast cells assessed as increase in BMP2 level at 1 to 100 pM incubated for 48 hrs by Western blot analysis; format: functional, cell-based; details: Calvaria, dose 1-100 pM
Procedure, shortened: (§3)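 Calvarial osteoblasts seeded at 10⁶ per well, treated after 24 h at 1 pM and 100 pM for 48 h. Lysed with protease and phosphatase inhibitors, protein by BCA; 30 μg resolved by SDS-PAGE, PVDF transfer, 5% BSA block. Primary antibodies to BMP2, SMAD1, phospho-SMAD1, RUNX2, type I col (1:1000) overnight at 4 °C; β-actin loading control; HRP chemiluminescence and densitometry.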

[9] = Cmax in BALB/c mouse at 5 mg/kg, po measured for 0.83 to 24 hrs by LC-MS/MS analysis; format: ADME, organism-based; parameters: time 0.83-24 hrs, dose 5 mg/kg, route po; details: in vivo
[10] = system: Calvarial osteoblast; experiment: Induction of cell proliferation of BALB/c mouse calvarial osteoblast cells at 0.1 nM incubated for 48 hrs by MTT assay relative to control; format: functional, Calvaria
Procedure, shortened: (§4)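 Primary calvarial osteoblasts from 1–2-day-old neonatal BALB/c pups, released by dispase/collagenase digestion and grown in α-MEM with 10% FBS. Seeded at 2 × 10³ cells per well, treated after 24 h for 48 h in α-MEM with 5% FBS, 10 mM β-glycerophosphate and 50 μg mL⁻¹ ascorbic acid. MTT added for 4 h at 37 °C, formazan dissolved in DMSO, absorbance read at 570 nm versus untreated cells.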

[11] = Tmax in BALB/c mouse at 5 mg/kg, po measured for 0.83 to 24 hrs by LC-MS/MS analysis; format: ADME, organism-based; details: in vivo, time 0.83-24 hrs
[12] = system: Mus musculus; experiment: Induction of osteogenesis in BALB/c mouse model of drill hole defect at femur mid-diaphysis assessed as increase in bone volume/tissue volume fraction at 5 to 10 mg/kg, po for 12 days by micro-CT analysis; format: functional, organism-based; details: dose 5-10 mg/kg, time 12.0 day; procedure, shortened: as §2
[13] = system: Mus musculus; experiment: Induction of osteogenesis in BALB/c mouse model of drill hole defect at femur mid-diaphysis assessed as increase in trabecular number at 5 mg/kg, po for 12 days by micro-CT analysis; format: functional, organism-based; details: time 12.0 day; procedure, shortened: as §2
[14] = system: Calvarial osteoblast; experiment: Induction of osteogenesis in BALB/c mouse calvarial osteoblast cells using PNPP as substrate assessed as increase in ALP activity at 0.001 to 1000 nM measured after 48 hrs by spectrophotometry; format: functional, cell-based; details: Calvaria, dose 0.001-1000 nM; procedure, shortened: as §1
[15] = Stability in SGF assessed as compound remaining measured upto 6 hrs by RP-UHPLC analysis; format: ADME; details: simulated gastric fluid (SGF), read-out: Stability
[16] = system: Mus musculus; experiment: Induction of osteogenesis in BALB/c mouse model of drill hole defect at femur mid-diaphysis assessed as increase in BMP2 mRNA level at 5 to 10 mg/kg, po for 12 days by qPCR analysis; format: functional, organism-based; details: dose 5-10 mg/kg, time 12.0 day
[17] = Induction of osteogenesis in BALB/c mouse MSC cells assessed as increase in mineral nodule formation at 0.001 nM treated for 21 days with compound refreshment for every 48 hrs by Alizarin red S staining based analysis relative to control; format: functional; details: time 21 day
Procedure, shortened: (§5)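 Bone marrow cells were flushed from the long bones of 6–8-week-old BALB/c mice and seeded at 2 × 10⁶ per well. Medium: 10% FBS, 100 nM dexamethasone, 50 μg mL⁻¹ ascorbic acid and 10 mM β-glycerophosphate. Compound and medium were renewed every 48 h for 21 days. Cells were fixed in 4% paraformaldehyde and stained with Alizarin red (pH 4.2). Stain was eluted with 10% cetylpyridinium chloride for 1 h and read at 595 nm versus control.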

[18] = Induction of osteogenesis in BALB/c mouse MSC cells assessed as increase in mineral nodule formation at 0.1 nM treated for 21 days with compound refreshment for every 48 hrs by Alizarin red S staining based analysis relative to control; format: functional; details: time 21 day; procedure, shortened: as §5
[19] = system: Calvarial osteoblast; experiment: Induction of osteogenesis in BALB/c mouse calvarial osteoblast cells assessed as increase in SMAD1 level at 1 to 100 pM incubated for 48 hrs by Western blot analysis; format: functional, cell-based; details: Calvaria, dose 1-100 pM; procedure, shortened: as §3
[20] = system: Calvarial osteoblast; experiment: Induction of osteogenesis in BALB/c mouse calvarial osteoblast cells assessed as increase in type-1 col mRNA level at 1 to 100 pM by qPCR analysis; format: functional, cell-based; details: Calvaria, dose 1-100 pM
Procedure, shortened: (§6)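 BALB/c calvarial osteoblasts treated at 1 pM and 100 pM; RNA isolated, cDNA synthesized and RUNX2 and type 1 col transcripts measured by PCR.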

[21] = system: Mus musculus; experiment: Induction of osteogenesis in BALB/c mouse model of drill hole defect at femur mid-diaphysis assessed as increase in RUNX2 mRNA level at 5 to 10 mg/kg, po for 12 days by qPCR analysis; format: functional, organism-based; details: dose 5-10 mg/kg, time 12.0 day
[22] = AUC (0 to infinity) in BALB/c mouse at 5 mg/kg, po measured for 0.83 to 24 hrs by LC-MS/MS analysis; format: ADME, organism-based; parameters: time upper 24 hrs, dose 5 mg/kg, time lower 0.83 hrs, route po; details: in vivo
[23] = MRT in BALB/c mouse at 5 mg/kg, po measured for 0.83 to 24 hrs by LC-MS/MS analysis; format: ADME, organism-based; details: in vivo, time 0.83-24 hrs
[24] = system: Calvarial osteoblast; experiment: Induction of osteogenesis in BALB/c mouse calvarial osteoblast cells assessed as increase in type-1 col level at 1 to 100 pM incubated for 48 hrs by Western blot analysis; format: functional, cell-based; details: Calvaria, dose 1-100 pM; procedure, shortened: as §3
[25] = system: Calvarial osteoblast; experiment: Induction of osteogenesis in BALB/c mouse calvarial osteoblast cells assessed as increase in RUNX2 level at 1 to 100 pM incubated for 48 hrs by Western blot analysis; format: functional, cell-based; details: Calvaria, dose 1-100 pM; procedure, shortened: as §3
[26] = Stability in SIF assessed as compound remaining measured upto 6 hrs by RP-UHPLC analysis; format: ADME; details: simulated intestinal fluid (SIF), read-out: Stability
[27] = Stability in BALB/c mouse plasma assessed as compound remaining measured upto 6 hrs by RP-UHPLC analysis; format: ADME, cell-free; details: read-out: Stability
[28] = Stability in SPF assessed as compound remaining measured upto 6 hrs by RP-UHPLC analysis; format: physicochemical; details: read-out: Stability
[29] = system: Mus musculus; experiment: Induction of osteogenesis in BALB/c mouse model of drill hole defect at femur mid-diaphysis assessed as increase in type-1 col mRNA level at 5 to 10 mg/kg, po for 12 days by qPCR analysis; format: functional, organism-based; details: dose 5-10 mg/kg, time 12.0 day
[30] = system: Mus musculus; experiment: Induction of osteogenesis in BALB/c mouse model of drill hole defect at femur mid-diaphysis assessed as increase in fracture healing at 1 to 10 mg/kg, po for 12 days by micro-CT analysis; format: functional, organism-based; details: dose 1-10 mg/kg, time 12.0 day; procedure, shortened: as §2
[31] = Half life in BALB/c mouse at 5 mg/kg, po measured for 0.83 to 24 hrs by LC-MS/MS analysis; format: ADME, organism-based; details: in vivo, time 0.83-24 hrs
[32] = system: Calvarial osteoblast; experiment: Induction of osteogenesis in BALB/c mouse calvarial osteoblast cells assessed as increase in RUNX mRNA level at 1 to 100 pM by qPCR analysis; format: functional, cell-based; details: Calvaria, dose 1-100 pM; procedure, shortened: as §6
[33] = system: Calvarial osteoblast; experiment: Induction of cell proliferation of BALB/c mouse calvarial osteoblast cells at 10 nM incubated for 48 hrs by MTT assay relative to control
[34] = system: Mus musculus; experiment: Induction of osteogenesis in BALB/c mouse model of drill hole defect at femur mid-diaphysis assessed as increase in calcein binding at fracture site at 5 mg/kg, po for 12 days by confocal microscopy; format: functional, organism-based; details: time 12.0 day
Procedure, shortened: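 Femur drill-hole model in female BALB/c mice, oral dosing 1–10 mg kg⁻¹ for 12 days from the day after injury. Calcein 20 mg kg⁻¹ in saline given i.p. 24 h before autopsy; undecalcified drill-hole region embedded in acrylic, 50 μm sections cut, and calcein intensity at the fracture site quantified.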

[35] = system: Calvarial osteoblast; experiment: Induction of osteogenesis in BALB/c mouse calvarial osteoblast cells assessed as increase in phosphorylated SMAD1 level at 1 to 100 pM incubated for 48 hrs by Western blot analysis; format: functional, cell-based; details: Calvaria, dose 1-100 pM; procedure, shortened: as §3
[36] = system: Calvarial osteoblast; experiment: Induction of cell proliferation of BALB/c mouse calvarial osteoblast cells at 0.001 nM incubated for 48 hrs by MTT assay relative to control; format: functional, Calvaria; procedure, shortened: as §4

COc1cc(OC)c(-c2cc(-c3ccc(Cl)cc3)nc(N)n2)cc1OC
Activity [1]: Active
Activity [2]: Non-Toxic

CCCCCC(=O)Nc1nc(-c2ccc(Br)cc2)c(Br)c(-c2cc(OC)c(OC)cc2OC)n1
CL [3]: 1964 mL/min/kg
Vd [4]: 2113.99 L/kg
Activity [5]: Active
Activity [6]: Active
Activity [7]: Active
Activity [8]: Active
Cmax [9]: 0.83 ng/mL
Activity [10]: ~31%
Tmax [11]: 0.83 h
Activity [12]: Active
Activity [13]: Active
Activity [14]: Active
remaining at 6 h [15]: > 50%
Activity [16]: Active
Activity [17]: ~40%
Activity [18]: ~39%
Activity [19]: Active
Activity [20]: Active
Activity [21]: Active
AUC [22]: 6.18006 ng·h/mL
MRT [23]: 18.1 h
Activity [24]: Active
Activity [25]: Active
remaining at 6 h [26]: > 50%
remaining at 6 h [27]: > 85%
remaining at 6 h [28]: > 85%
Activity [2]: Non-Toxic
Activity [29]: Active
Activity [30]: Active
half-life [31]: 12.4 h
Activity [32]: Active
Activity [33]: ~23%
Activity [34]: Active
Activity [35]: Active
Activity [36]: ~32%

COc1cc(OC)c(-c2cc(-c3ccc(Br)cc3)nc(N)n2)cc1OC
Activity [10]: ~30%
Activity [1]: Active
Activity [18]: ~23%
Activity [2]: Non-Toxic
